Assays:
Adenosine receptor A1 [1] = molecular target: T1, Adenosine receptor A1 (Homo sapiens, UniProt P30542); assay: Association constant for [3H]CCPA binding to Adenosine A1 receptor in the presence of compound; conditions: read-out: kon (M-1-s-1)
T1 sequence (P30542 whole entry): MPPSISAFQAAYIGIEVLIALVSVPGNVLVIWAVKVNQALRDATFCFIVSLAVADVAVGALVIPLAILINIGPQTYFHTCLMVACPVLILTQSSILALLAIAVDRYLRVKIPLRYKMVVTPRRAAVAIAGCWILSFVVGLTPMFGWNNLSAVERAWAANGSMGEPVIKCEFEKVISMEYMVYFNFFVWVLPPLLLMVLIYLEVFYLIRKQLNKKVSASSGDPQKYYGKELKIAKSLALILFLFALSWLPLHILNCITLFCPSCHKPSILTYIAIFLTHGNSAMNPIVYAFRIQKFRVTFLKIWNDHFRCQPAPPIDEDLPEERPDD
Outline: (§1)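 Kinetics on membranes (30 µg) from CHO cells expressing recombinant human A1 receptors, using [3H]CCPA at 1 nM, with or without compound. Association was started by adding membranes to the radioligand. For dissociation, membranes were preloaded with radioligand for 60 min at 25 °C, then 100 µM 8-cyclopentyltheophylline was added. Bound ligand was separated by GF/B filtration and counted by scintillation; t1/2 and rate constants were derived.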

Adenosine receptor A1 [2] = molecular target: T1, Adenosine receptor A1; assay: Dissociation constant for [3H]-CCPA binding to Adenosine A1 receptor in the presence of compound; outline: as §1

kon (Adenosine receptor A1 [1]): 4.16e+06 M⁻¹ s⁻¹
koff (Adenosine receptor A1 [2]): 0.001 s⁻¹
Compound: c1ccc(-c2n/c(=N/C3CCCC3)sn2-c2ccccc2)cc1

— BindingDB's records for doi:10.1021/jm049337s (Leiden/Amsterdam Center For Drug Research, 2005)
